Twelve molecules from ChEMBL document CHEMBL4130463, “Potential Anti-inflammatory Effects of the Fruits of Paulownia tomentosa” (J Nat Prod, 2017) can be followed below.

The test system of data set [1] is A549. As to the kind of experiment: Cytotoxicity against human A549 cells assessed as effect on cell viability at 2.5 uM after 24 hrs by CCK8 assay. The data set is classed as cell-based. The following applies: a549, 24 h. In short, it runs like this:
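A549 cells in RPMI 1640 with 10% FBS were seeded at about 1 × 10^4 cells/well and grown 16 h, then switched to FBS-free medium for 16 h. Compound added with or without TNF-α for 24 h. Viability measured in triplicate by CCK-8 absorbance and expressed as % of the negative control.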

For data set [2], the system named is A549. The data set is described as follows: Antiinflammatory activity in human A549 cells assessed as reduction in TNFalpha-induced IL8 production at 2.5 uM after 24 hrs by ELISA. The class given is functional, cell-based. In short, it runs like this: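 A549 cells (ATCC) grown in RPMI 1640 with 10% FBS and penicillin/streptomycin at 37 °C, 5% CO2. Seeded and grown 16 h, then held 16 h in FBS-free medium. Treated with compound with or without TNF-α for 24 h. IL-8 measured by ELISA at 450 nm and expressed as % of the TNF-α-alone control. Means ± SD of three independent experiments.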
Background: In an ELISA, binding on a coated surface is turned into a signal by an enzyme label.

In data set [3] the target is T1, Neutrophil elastase (Homo sapiens, UniProt P08246).
T1 sequence (P08246 whole entry): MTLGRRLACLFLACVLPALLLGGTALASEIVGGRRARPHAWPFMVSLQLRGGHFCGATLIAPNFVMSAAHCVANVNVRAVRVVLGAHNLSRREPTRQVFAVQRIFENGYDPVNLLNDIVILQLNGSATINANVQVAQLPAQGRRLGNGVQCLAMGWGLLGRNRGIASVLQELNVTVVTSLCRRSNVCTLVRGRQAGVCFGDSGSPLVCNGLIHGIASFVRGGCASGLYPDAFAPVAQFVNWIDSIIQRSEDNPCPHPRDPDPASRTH
As to the kind of experiment: Inhibition of human neutrophil elastase using MeOSuc-AAPV-pNA as substrate measured after 30 mins by spectrometric method.

The target in data set [4] is T1, Neutrophil elastase. As to the kind of experiment: Noncompetitive inhibition of human neutrophil elastase using varying levels of MeOSuc-AAPV-pNA as substrate measured after 30 mins by double-reciprocal Lineweaver-Burk plot analysis.

Broadly, the IC50 is the concentration at which inhibition is half-maximal. A high value points to lower potency. One may read the Ki as the equilibrium dissociation constant of an inhibitor or competing ligand from its target. Low values mean higher affinity, high ones lower affinity.

SMILES strings stand for the structures. The source made the active and inactive calls. No cut-off for these calls is given here. Bounds are passed on as bounds.

Regarding `C=C(C)C(O)CC/C(C)=C/Cc1c(O)cc2c(c1O)C(=O)C[C@@H](c1cc(O)c(OC)c(O)c1)O2` (some centres not stated), the Activity entry in data set [1] is given as “Non-Toxic”. For the same molecule, the result in data set [2] was Active.
Regarding `COc1cc([C@@H]2CC(=O)c3c(cc(O)c(C/C=C(\C)CCCC(C)(C)O)c3O)O2)cc(OC)c1O`, the Activity result in data set [1] is recorded as “Non-Toxic”. Besides, the outcome in data set [2] was Active.
For the molecule `COc1cc([C@@H]2CC(=O)c3c(cc(O)c(C/C=C(\C)CCC=C(C)C)c3O)O2)cc(OC)c1O`, 71.3 µM corresponded to half-maximal inhibition in data set [3] (IC50).
The same measure, in the same setting: the value for `COc1ccc([C@@H]2CC(=O)c3c(cc4c(c3O)CCC(C)(CCCC(C)(C)O)O4)O2)cc1O` (some centres not stated) was above 100 µM.
With `COc1cc([C@@H]2CC(=O)c3c(cc4c(c3O)CCC(C)(CCCC(C)(C)O)O4)O2)cc(O)c1O` (some centres not stated), the Activity result in data set [1] is “Non-Toxic”. In data set [2], the outcome was Active.
The like results for `COc1ccc([C@@H]2CC(=O)c3c(cc(O)c(C/C=C(\C)CCCC(C)(C)O)c3O)O2)cc1O` were, in that order, “Non-Toxic” and “Active”.
Consider `CC(C)(O)CCCC1(C)CCc2c(cc3c(c2O)C(=O)[C@H](O)[C@@H](c2ccc(O)c(O)c2)O3)O1` (some centres not stated), for which, in data set [1], the Activity result was “Non-Toxic”. Moreover, the result in data set [2] was Active.
In data set [3], `COc1cc([C@@H]2CC(=O)c3c(cc4c(c3O)CCC(C)(CCCC(C)(C)O)O4)O2)cc(OC)c1O` (some centres not stated) displayed an IC50 above 100 µM.
In turn, `O=c1cc(-c2ccc(O)c(O)c2)oc2cc(O)cc(O)c12` [LUTEOLIN] displayed a Ki in data set [4] of 10.1 µM. In data set [3], this molecule had an IC50 of 12.7 µM.
Take `O=c1cc(-c2ccc(O)cc2)oc2cc(O)cc(O)c12` [APIGENIN]: in data set [4], the Ki turned out to be 49.9 µM. Further, the IC50 in data set [3] amounted to 46.1 µM.
Regarding `CC(C)(O)CCCC1(C)CCc2c(cc3c(c2O)C(=O)C[C@@H](c2ccc(O)cc2)O3)O1` (some centres not stated), the Activity result in data set [1] is given as “Non-Toxic”. Moreover, the IC50 in data set [3] was above 100 µM. For the same molecule, in data set [2], the outcome was Active.
In data set [4], `CC(C)=CCC/C(C)=C/Cc1c(O)cc2c(c1O)C(=O)C[C@@H](c1ccc(O)c(O)c1)O2` [NYMPHAEOL A] registered a Ki of 15.7 µM. Also, the IC50 in data set [3] is 22.8 µM.
